Key:
OCI-AML2 cells = assay: Alamar blue viability assay, OCI-AML2; assay type: cell-based, human; details: read-out: IC50, growth and viability, OCI-AML2, 72-hr exposure
[1] = test system: ONC201-resistant Z138 cells (ONC-R Z138); assay: Growth and viability, ONC201-resistant Z138; assay type: cell-based, human; details: ONC-R Z138 compared with parental Z138
[2] = test system: OCI-AML2, OCI-AML3, TEX, Z138, HCT-116, HeLa, OC316, SUM159 cells; assay: Growth and viability of leukemia, lymphoma and solid tumor cell lines; assay type: cell-based, human; details: 72 hr
AML and other cancers = details: early phase clinical trials against AML and other cancers, ref Arrillaga-Romany et al., 2017, Kline et al., 2016, Stein et al.; cited from earlier work
[3] = test system: normal hematopoietic cells; assay: Effect on normal hematopoietic cells; details: 72 hr
[4] = target: T1, human ClpP (recombinant WT) (Homo sapiens, UniProt Q16740); assay: ClpP FITC-casein degradation, cell-free fluorescence assay; assay type: biochemical; details: positive cooperativity
T1 sequence (Q16740 57-277): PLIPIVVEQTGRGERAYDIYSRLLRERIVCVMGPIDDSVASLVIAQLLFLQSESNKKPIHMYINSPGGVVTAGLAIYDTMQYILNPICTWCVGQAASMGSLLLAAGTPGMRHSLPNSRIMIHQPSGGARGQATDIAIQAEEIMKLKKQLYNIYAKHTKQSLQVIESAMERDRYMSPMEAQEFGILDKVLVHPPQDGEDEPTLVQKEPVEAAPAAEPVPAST

[5] = target: T1, human ClpP (recombinant WT); assay: ClpP AC-WLA-AMC fluorogenic peptide cleavage assay; assay type: biochemical; details: read-out: EC50, ClpP cleavage of AC-WLA-AMC; without ClpX
[6] = target: T1, human ClpP (recombinant WT); assay: ClpP Ac-Phe-hArg-Leu-ACC fluorogenic peptide cleavage assay; assay type: biochemical; details: read-out: EC50, ClpP cleavage of Ac-Phe-hArg-Leu-ACC; without ClpX
[7] = target: T1, human ClpP (recombinant WT); assay: ClpP Clptide fluorogenic peptide cleavage assay; assay type: biochemical; details: read-out: EC50, ClpP cleavage of FAPHMALVPC (Clptide); without ClpX
[8] = test system: primary AML patient samples; assay: Apoptosis in primary AML patient samples; assay type: cell-based, human; details: 72 hr; including high risk cytogenetics and molecular mutations
[9] = test system: CLPP+/+ T-REx HEK293 cells; assay: Alamar blue viability, CLPP+/+ T-REx HEK293; assay type: cell-based, human; details: T-REx HEK293, 72 hr
[10] = test system: CLPP-/- T-REx HEK293 cells; assay: Alamar blue viability, CLPP-/- T-REx HEK293; assay type: cell-based, human; details: T-REx HEK293, 72 hr
recombinant D190A ClpP = recombinant D190A ClpP (Homo sapiens, UniProt Q16740, D190A); assay: D190A ClpP enzymatic assays; assay type: biochemical; details: peptide or protein substrates
Chain of recombinant D190A ClpP (Q16740 57-277 D190A): as the sequence (Q16740 57-277) above, with D134A counted along it

[11] = target: endogenous ClpP in OCI-AML2 (Homo sapiens, UniProt Q16740); assay: Cellular thermal shift assay; assay type: cell-based; details: at concentrations associated with activation in the enzymatic assays
Chain of endogenous ClpP in OCI-AML2 (Q16740 57-277): as the sequence (Q16740 57-277) above

ClpP = ClpP (Homo sapiens, UniProt Q16740); assay: Gel-based α-casein degradation assay; assay type: biochemical; details: 3 hr, without ClpX
Chain of ClpP (Q16740 57-277): as above

[12] = test system: Z138 cells with WT ClpP overexpression; assay: Z138 xenograft with WT ClpP overexpression; assay type: in vivo, NSG mice; details: ONC212 50 mg/kg every other day, oral gavage, WT ClpP group
Method in brief: (§1)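 Female NSG mice (n = 7 per group) received two million luciferase-labelled Z138 cells transfected with a WT or D190A mutant CLPP-overexpressing vector. Engraftment was confirmed by bioluminescence imaging on day 9 post-transplantation. Test compound (50 mg/kg) or water vehicle was then given by oral gavage every other day until moribund. Tumour burden was followed weekly by IVIS luminescence until day 31, and survival was recorded.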

[13] = test system: Z138 cells with D190A ClpP overexpression; assay: Z138 xenograft with D190A ClpP overexpression; assay type: in vivo, NSG mice; details: ONC212 50 mg/kg every other day, oral gavage; D190A ClpP group
Method in brief: as §1

In the case of Acyldepsipeptide 1 [ADEP1], the IC50 (OCI-AML2 cells) is reported as 50 µM.

For COc1cccc2c1C(=O)c1c(O)c3c(c(O)c1C2=O)C[C@@](O)(C(=O)CO)C[C@@H]3O[C@H]1C[C@H](N)[C@H](O)[C@H](C)O1 [adriamycin], the “Growth and viability / sensitivity of ONC201-resistant Z138 cells” value (shortened to “Growth and viability / sensitivity”) [1] was “retained similar sensitivity”.

For Cc1ccccc1CN1C(=O)C2=C(CCN(Cc3ccccc3)C2)N2CCN=C12 [ONC201], the “IC50 values, growth and viability” value [2] is given as “low micromolar”, the “Serious adverse events in clinical trials” value (AML and other cancers) is given as “without serious adverse events reported yet” and the “Effect on normal hematopoietic cells” value [3] is given as “had little effect”.

For O=C1C2=C(CCN(Cc3ccccc3)C2)N2CCN=C2N1Cc1ccc(C(F)(F)F)cc1 [ONC212], the “Hill coefficient (FITC-casein data)” value [4] was 4.98 ± 0.47, the EC50 [5] was 0.18 µM and the EC50 [6] was 0.37 µM. The EC50 [7] was 3.37 µM, the “IC50 values, growth and viability” value [2] was “nanomolar range” and the “Apoptosis in primary AML patient samples” value [8] was “induced apoptosis”. The “Growth and viability of CLPP+/+ cells” value [9] was “reduced the growth and viability”, the “Growth and viability of CLPP-/- cells” value [10] was “but not CLPP^−/− cells” and the “Growth and viability / sensitivity” value [1] was “cross-resistant”. The “Activation of proteolytic activity of D190A ClpP” value (recombinant D190A ClpP) was “could not activate proteolytic activity”, the “Binding of endogenous ClpP in cells (CETSA)” value [11] was “bound endogenous ClpP” and the “Degradation of α-casein by ClpP (SDS-PAGE)” value (ClpP) was “induced cleavage of α-casein without the need for ClpX”. The “Tumor burden (luciferase, IVIS imaging)” value [12] was “significantly reduced”, the Median survival ([12]; vehicle 49 days) was 55 days and the “Tumor burden / anti-tumor activity (luciferase, IVIS imaging)” value [13] was “no discernable anti-tumor activity”. For the same compound, the “Effect on normal hematopoietic cells” value [3] was “had little effect”.

With CC[C@]1(O)C[C@H]2CN(CCc3c([nH]c4ccccc34)[C@@](C(=O)OC)(c3cc4c(cc3OC)N(C=O)[C@H]3[C@@](O)(C(=O)OC)[C@H](OC(C)=O)[C@]5(CC)C=CCN6CC[C@]43[C@@H]65)C2)C1 [vincristine] the “Growth and viability / sensitivity” value [1] was “retained similar sensitivity”.

— publication PMC6620028 (Cancer cell, 2019)
